Screening results from PubChem BioAssay.
Shown are actives, neighbours in structure and some others; about 4.1% of the full set was active somewhere.
KCNK3 inh – human KCNK3 channel inhibition, primary screen; O14649; CHO-KCNK3 thallium flux, FluxOR fluorescence; active compounds read low; B-score at 10 µM; 340,000 tested, 0.84% active; AID 602410;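 active = B-score under library mean minus 4 SD, starting fluorescence ratio at most library mean plus 5 SD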;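 note: more negative B-score means stronger inhibition of thallium flux through KCNK3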
KCNK9 block – inhibitors of human KCNK9 two-pore domain potassium channel; HEK293 KCNK9, FluxOR thallium flux fluorescence; active compounds read low; B-score at 10 µM; 310,000 tested, 1.2% active; AID 488922;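 active = ratio B-score over 3 SD below the library mean, with starting fluorescence within 5 SD of its mean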;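 note: negative B-score means less thallium flux so channel inhibition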
KCNQ1 act – potentiators or activators of human KCNQ1 potassium channel | CHO-K1 KCNQ1, thallium flux FluxOR fluorescence; active compounds read high | B-score at 10 µM | 310,000 tested, 0.35% active | AID 2648;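 active = fluorescence ratio B-score, a plate-corrected score, at least three library SD, with initial intensity B-score within 5 SD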
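Material: CHO-K1 cells stably expressing KCNQ1. Medium: assay buffer for compound exposure, DMSO matched across wells. Reagent: K+/Tl+ depolarizing stimulus. Compound dosing: single-concentration screen. Times: 37 °C overnight plating, 90-min dark dye load, 20-min compound pretreatment. Technique: FluxOR Tl+ flux fluorescence.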
hERG rescue – shields human hERG channel from block by proarrhythmic agents. CHO-hERG, FluxOR thallium flux, dofetilide IC70 present. 310,000 tested, 0.51% active. Q12809. activation (rescue from dofetilide block), less the hit threshold, % at 10 µM;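 active = activation above the mean of controls blocked by dofetilide plus 5 SD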;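 note: thallium influx through hERG after potassium depolarization seen as dye fluorescence rise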
KCNQ1 block – inhibitors of human KCNQ1 potassium channel; CHO-K1 KCNQ1, FluxOR thallium flux fluorescence; active compounds read high; B-score at 10 µM; 310,000 tested, 1.3% active; AID 2642;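 active = compounds whose thallium flux B-score, printed positive for inhibition, exceeds three library SD while starting fluorescence stays within three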;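 note: channel opened by potassium depolarization with thallium stimulus after 20 min compound exposure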
KCC2 mod – modulates chloride dependent transport by human KCC2; Q9H2X9; KCC2 cells, thallium flux FluoZin-2 fluorescence; B-score of Tl+ flux slope (higher = more flux/activation; lower = inhibition) at 10 µM; 190,000 tested, 2.2% active; AID 1456;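 active = thallium flux slope and its plate-corrected score both differing from the plate sample mean at a set confidence after two filtering rounds, in either direction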;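 note: slope of fluorescence scaled to starting intensity during 10 to 20 s after thallium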
A number is an active result.

`Cc1nn(CC(C)C)c(Cl)c1C(=O)NC1CCCCC1` gave KCNK3 inh inactive.
O=C1NC(=O)C2(CCN(c3ccccc3)CC2)C(=O)N1 was read as KCNK3 inh inactive.
For CC(C)CCn1c(=O)c(C(=O)Nc2ccccc2S(N)(=O)=O)c(O)c2ccccc21 the results were KCNK3 inh inactive, KCNK9 block inactive, KCNQ1 act inactive, hERG rescue inactive, KCNQ1 block inactive and KCC2 mod 6.61.
Screening CC1=C(N2CC2)C(=O)C(CO)=C(N2CC2)C1=O returned KCNK3 inh inactive.
Screening CCCCn1c(=O)c(C(=O)Nc2ccccc2C)c(O)c2ccccc21 returned KCNK3 inh inactive, KCNK9 block inactive, KCNQ1 act inactive, hERG rescue inactive and KCNQ1 block inactive.
`NC(=O)c1cc([N+](=O)[O-])cc([N+](=O)[O-])c1` gave KCNK3 inh inactive.
For CCOc1cccc(CNCCc2c(C)[nH]c3ccc(OC(F)(F)F)cc23)c1O the results were KCNK3 inh inactive, KCNK9 block inactive, KCNQ1 act inactive, hERG rescue inactive and KCNQ1 block 12.
`COc1cccc(NP(=O)(Oc2ccc(Cl)cc2)Oc2ccc(Cl)cc2)c1` gave KCNK3 inh inactive, KCNK9 block -6.75, KCNQ1 act inactive, hERG rescue inactive, KCNQ1 block inactive and KCC2 mod inactive.
CC12CCC(=O)C=C1CC(N1CC1)C1C2CCC2(C)C(O)CCC12 (centres undefined) was read as KCNK3 inh inactive.
`Cc1cc(O)c2c(c1)C(=O)C13C(=C2O)C(=O)[C@H]2[C@@H](O)[C@@H]1[C@H]1[C@H](O)[C@@H]3C(=O)C3=C(O)c4c(O)cc(C)cc4C(=O)C312` (some centres undefined) gave KCNK3 inh inactive.
For COc1ccc(CC(=O)C2C(=O)N(C)c3ccccc32)cc1OC (centres undefined) the results were KCNK3 inh inactive.
For CCC(C)C1NC(=O)C(NC(=O)C(CC(C)C)N(C)C(=O)C2CCCN2C(=O)C(C)O)C(C)OC(=O)C(Cc2ccc(OC)cc2)N(C)C(=O)C2CCCN2C(=O)C(CC(C)C)NC(=O)[C@H](C)C(=O)[C@H](C(C)C)OC(=O)CC1O (some centres undefined) the results were KCNK3 inh inactive.
`O=C1NC(=O)N(c2ccc(Cl)cc2)C(=O)/C1=C/c1coc2ccc(O)cc2c1=O` gave KCNK3 inh inactive, KCNK9 block inactive, KCNQ1 act inactive, hERG rescue inactive, KCNQ1 block inactive and KCC2 mod -4.57.
For Clc1ccc(C[n+]2c(-c3ccccc3)cc(-c3ccccc3)cc2-c2ccccc2)cc1 the results were KCNK3 inh inactive, KCNK9 block -8.27, KCNQ1 act inactive, hERG rescue inactive and KCNQ1 block 13.
C[C@@H]1C(=O)O[C@H]2[C@H](O)[C@]34[C@@H]5OC(=O)[C@]3(OC3OC(=O)[C@H](O)C34[C@H](C(C)(C)C)[C@@H]5O)[C@@]12O (some centres undefined) was read as KCNK3 inh inactive.
For COc1ccc(CC(C)NCCC(c2ccccc2)c2ccccc2)cc1 (centres undefined) the results were KCNK3 inh inactive, KCNK9 block inactive, KCNQ1 act inactive, hERG rescue inactive and KCNQ1 block 6.
`CCOc1ccc(-c2cc(C)[n+](CCc3ccc(OC)c(OC)c3)c(-c3ccc(OCC)cc3)c2)cc1` gave KCNK3 inh inactive, KCNK9 block inactive, KCNQ1 act inactive, hERG rescue inactive and KCNQ1 block 10.
`C[n+]1c(-c2ccccc2)cc(-c2ccc(O)cc2)cc1-c1ccccc1` gave KCNK3 inh inactive, KCNK9 block inactive, KCNQ1 act inactive, hERG rescue inactive, KCNQ1 block inactive and KCC2 mod inactive.
c1ccc2c(CNC3CCCCC3)c[nH]c2c1 was read as KCNK9 block -7.06, KCNQ1 act inactive, hERG rescue inactive, KCNQ1 block inactive and KCC2 mod -5.12.
For O=C1NC(=O)N(c2ccc3c(c2)OCO3)C(=O)/C1=C\c1ccc(-c2ccccc2C(=O)O)o1 the results were KCNK3 inh inactive, KCNK9 block inactive, KCNQ1 act inactive, hERG rescue inactive and KCNQ1 block inactive.
`CC(C)(C)c1cc([N+](=O)[O-])cc(C(C)(C)C)c1O` gave KCNK9 block inactive, KCNQ1 act inactive, hERG rescue inactive, KCNQ1 block 6 and KCC2 mod inactive.
`CCOc1ccc(-c2cc(C)[n+](CCO)c(-c3ccc(OCC)cc3)c2)cc1` gave KCNK3 inh inactive, KCNK9 block inactive, KCNQ1 act inactive, hERG rescue inactive, KCNQ1 block inactive and KCC2 mod inactive.
Screening Cc1cc(-c2ccccc2)cc(-c2ccccc2)[n+]1CCc1ccccc1 returned KCNK3 inh inactive, KCNK9 block -8.03, KCNQ1 act inactive, hERG rescue inactive and KCNQ1 block 8.
Cn1cccc1CNCCc1ccccc1 was read as KCNK9 block inactive, KCNQ1 act inactive, hERG rescue 6.4, KCNQ1 block inactive and KCC2 mod inactive.
Screening Cc1[nH]nc2ccc(-c3cncc(OC[C@@H](N)Cc4c[nH]c5ccccc45)c3)cc12 returned KCNK3 inh inactive.
`Cc1ccc(/C=C2\C(=O)NC(=S)N(c3ccc(F)cc3)C2=O)s1` gave KCNK3 inh inactive, KCNK9 block inactive, KCNQ1 act inactive, hERG rescue 11.4, KCNQ1 block inactive and KCC2 mod inactive.
For O=C1NC(=O)N(c2ccc3c(c2)OCO3)C(=O)/C1=C/c1ccc(N2CCCCC2)o1 the results were KCNK3 inh inactive, KCNK9 block -7.66, KCNQ1 act inactive, hERG rescue inactive and KCNQ1 block 6.
Screening CC(NC(=O)N1CC1(C)C)c1ccccc1 (centres undefined) returned KCNK3 inh inactive.
Cc1[nH]c2ccc(OC(F)(F)F)cc2c1CCNCc1cccc([N+](=O)[O-])c1 was read as KCNK3 inh inactive, KCNK9 block inactive, KCNQ1 act inactive, hERG rescue inactive and KCNQ1 block inactive.
O=P1(c2ccccc2)Nc2ccccc2N1c1ccccc1 (centres undefined) was read as KCNK3 inh inactive.
`CN(Cc1c[nH]c2ccccc12)C1CCCCC1` gave KCNK3 inh inactive, KCNK9 block inactive, KCNQ1 act inactive, hERG rescue inactive, KCNQ1 block inactive and KCC2 mod inactive.
CCCCn1c(=O)c(C(=O)Nc2cnccn2)c(O)c2ccccc21 was read as KCNK3 inh inactive, KCNK9 block inactive, KCNQ1 act inactive, hERG rescue inactive, KCNQ1 block 9 and KCC2 mod inactive.
Screening Cc1cc(/C=C2\C(=O)NC(=O)N(c3ccc(Cl)cc3)C2=O)c(C)n1-c1cccc(C(=O)O)c1 returned KCNK3 inh inactive, KCNK9 block inactive, KCNQ1 act inactive, hERG rescue inactive and KCNQ1 block inactive.
